The source made the active and inactive calls.
Experiments:
[1] = Selectivity index, ratio of CC50 for human MT4 cells to EC50 for TLR8 in human cryopreserved PBMC assessed as induction of IL-12p40 production
[2] = biological target: T1, Nucleotide-binding oligomerization domain-containing protein 1 (Homo sapiens) (UniProt Q9Y239); assay: Agonist activity at human NOD1 expressed in HEK293 cells assessed as increase in NF-kappaB activation up to 10 uM incubated for 24 hrs by quanti-blue SEAP reporter gene assay; assay type: cell-based; conditions: dose microM <=10, time 24.0 hrs
T1 sequence (whole entry): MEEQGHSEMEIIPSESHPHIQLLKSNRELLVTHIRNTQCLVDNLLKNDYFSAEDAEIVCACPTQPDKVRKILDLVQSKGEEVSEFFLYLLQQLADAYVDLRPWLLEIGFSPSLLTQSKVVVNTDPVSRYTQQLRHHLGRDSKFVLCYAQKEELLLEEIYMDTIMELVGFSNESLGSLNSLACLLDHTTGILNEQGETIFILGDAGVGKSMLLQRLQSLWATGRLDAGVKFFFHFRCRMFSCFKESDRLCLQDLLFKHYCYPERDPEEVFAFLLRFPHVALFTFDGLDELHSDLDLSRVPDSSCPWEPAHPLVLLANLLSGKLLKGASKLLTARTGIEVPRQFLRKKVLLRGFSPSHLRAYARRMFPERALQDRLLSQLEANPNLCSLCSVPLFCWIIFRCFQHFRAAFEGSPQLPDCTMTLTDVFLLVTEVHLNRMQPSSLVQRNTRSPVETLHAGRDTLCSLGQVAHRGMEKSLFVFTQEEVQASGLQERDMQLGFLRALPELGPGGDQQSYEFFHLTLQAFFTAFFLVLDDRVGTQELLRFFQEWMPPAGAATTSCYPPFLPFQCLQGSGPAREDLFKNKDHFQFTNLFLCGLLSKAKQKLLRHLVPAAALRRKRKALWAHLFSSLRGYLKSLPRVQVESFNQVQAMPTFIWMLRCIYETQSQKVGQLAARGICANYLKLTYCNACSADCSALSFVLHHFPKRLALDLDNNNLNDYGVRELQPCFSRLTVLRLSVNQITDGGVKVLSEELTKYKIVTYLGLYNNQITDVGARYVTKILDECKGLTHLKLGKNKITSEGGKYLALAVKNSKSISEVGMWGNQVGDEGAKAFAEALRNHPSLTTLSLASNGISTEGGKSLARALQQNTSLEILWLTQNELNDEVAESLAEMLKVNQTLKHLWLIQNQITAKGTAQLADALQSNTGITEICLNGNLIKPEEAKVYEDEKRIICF
Outline: (§1)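 HEK293 cells stably expressing individual human TLRs or other innate immune receptors, used as reporter gene assays. Minimum effective concentration defined as the level giving a 3-fold rise over background.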

[3] = Half life in Beagle dog at 0.25 mg/kg, iv administered as 30 mins infusion by HPLC-MS analysis; assay type: ADME, organism-based, Canis lupus familiaris; conditions: in vivo
Outline: (§2)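 30-min intravenous infusion: Sprague Dawley rats 1 mg/kg, beagle dogs 0.25 mg/kg, cynomolgus monkeys 0.1 mg/kg; n = 3 per species, reported as mean ± SD.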

[4] = Clearance in human hepatic microsomes at 2 uM measured up to 60 mins in presence of NADPH generating system by LC-MS/MS analysis; assay type: ADME, Microsome; conditions: liver microsomes
[5] = Cmax in Beagle dog at 0.5 mg/kg, po administered via gavage by HPLC-MS analysis; assay type: ADME, organism-based, Canis lupus familiaris; parameters: route oral, dose 0.5 mg/kg; conditions: in vivo
Outline: (§3)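 Oral dosing in 2% ethanol/40% PEG 300/58% 0.01N HCl: Sprague Dawley rats 5 mg/kg, beagle dogs 0.5 mg/kg, cynomolgus monkeys 3 mg/kg.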

[6] = Half life in cynomolgus monkey at 0.1 mg/kg, iv administered as 30 mins infusion by HPLC-MS analysis; assay type: ADME, organism-based, Macaca fascicularis; conditions: in vivo; outline: as §2
[7] = biological target: Toll-like receptor 4 (Homo sapiens) (UniProt O00206); assay: Agonist activity at human TLR4 expressed in HEK293 cells assessed as increase in NF-kappaB activation up to 10 uM incubated for 24 hrs by quanti-blue SEAP reporter gene assay; assay type: cell-based; conditions: dose microM <=10, time 24.0 hrs; outline: as §1
Sequence of Toll-like receptor 4 (Homo sapiens) (O00206 whole entry): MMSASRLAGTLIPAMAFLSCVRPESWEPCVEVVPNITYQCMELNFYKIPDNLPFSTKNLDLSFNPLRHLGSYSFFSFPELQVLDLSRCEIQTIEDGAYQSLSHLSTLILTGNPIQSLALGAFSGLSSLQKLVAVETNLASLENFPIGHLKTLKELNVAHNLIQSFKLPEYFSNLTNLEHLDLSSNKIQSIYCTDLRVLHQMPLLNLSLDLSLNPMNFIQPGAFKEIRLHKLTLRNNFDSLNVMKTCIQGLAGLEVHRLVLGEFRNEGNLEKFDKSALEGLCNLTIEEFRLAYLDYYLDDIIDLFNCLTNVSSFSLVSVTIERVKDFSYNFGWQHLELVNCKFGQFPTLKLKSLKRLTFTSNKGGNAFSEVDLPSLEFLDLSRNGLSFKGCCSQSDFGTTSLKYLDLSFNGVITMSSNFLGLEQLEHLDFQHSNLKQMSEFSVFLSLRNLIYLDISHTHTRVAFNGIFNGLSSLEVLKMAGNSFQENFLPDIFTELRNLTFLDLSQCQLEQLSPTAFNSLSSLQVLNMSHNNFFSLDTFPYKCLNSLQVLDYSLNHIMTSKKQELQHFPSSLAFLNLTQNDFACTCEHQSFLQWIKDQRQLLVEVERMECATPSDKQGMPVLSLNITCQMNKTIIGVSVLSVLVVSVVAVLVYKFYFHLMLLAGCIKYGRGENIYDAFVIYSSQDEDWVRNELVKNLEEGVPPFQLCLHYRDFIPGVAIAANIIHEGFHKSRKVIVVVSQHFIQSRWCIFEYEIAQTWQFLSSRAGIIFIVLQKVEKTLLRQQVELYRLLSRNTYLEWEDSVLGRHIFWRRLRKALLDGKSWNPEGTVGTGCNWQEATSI

[8] = Drug absorption in Beagle dog at 0.5 mg/kg, po administered via gavage by HPLC-MS analysis; assay type: ADME, organism-based, Canis lupus familiaris; conditions: in vivo, read-out: Drug absorption; outline: as §3
[9] = Drug metabolism in human hepatocytes assessed as glucuronidation; assay type: ADME, cell-based, Hepatocyte
[10] = AUC (infinity) in cynomolgus monkey at 3 mg/kg, po administered via gavage by HPLC-MS analysis; assay type: ADME, organism-based, Macaca fascicularis; parameters: route oral, time infinity, dose 3 mg/kg; conditions: in vivo; outline: as §3
[11] = biological target: T2, C-type lectin domain family 7 member A (Homo sapiens) (UniProt Q9BXN2); assay: Agonist activity at human Dectin1b expressed in HEK293 cells assessed as increase in NF-kappaB activation up to 10 uM incubated for 24 hrs by quanti-blue SEAP reporter gene assay; assay type: cell-based; conditions: dose microM <=10, time 24.0 hrs; outline: as §1
T2 sequence (whole entry): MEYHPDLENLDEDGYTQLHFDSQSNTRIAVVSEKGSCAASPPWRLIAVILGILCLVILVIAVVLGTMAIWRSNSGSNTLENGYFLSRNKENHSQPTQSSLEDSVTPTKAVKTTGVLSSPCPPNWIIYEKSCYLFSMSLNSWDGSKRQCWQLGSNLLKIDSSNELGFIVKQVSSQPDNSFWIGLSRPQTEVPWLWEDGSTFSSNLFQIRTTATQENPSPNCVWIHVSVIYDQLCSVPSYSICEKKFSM

[12] = biological target: Nucleotide-binding oligomerization domain-containing protein 2 (Homo sapiens) (UniProt Q9HC29); assay: Agonist activity at human NOD2 expressed in HEK293 cells assessed as increase in NF-kappaB activation up to 10 uM incubated for 24 hrs by quanti-blue SEAP reporter gene assay; assay type: cell-based; conditions: dose microM <=10, time 24.0 hrs; outline: as §1
Sequence of Nucleotide-binding oligomerization domain-containing protein 2 (Homo sapiens) (Q9HC29 whole entry, the tested form may be a part): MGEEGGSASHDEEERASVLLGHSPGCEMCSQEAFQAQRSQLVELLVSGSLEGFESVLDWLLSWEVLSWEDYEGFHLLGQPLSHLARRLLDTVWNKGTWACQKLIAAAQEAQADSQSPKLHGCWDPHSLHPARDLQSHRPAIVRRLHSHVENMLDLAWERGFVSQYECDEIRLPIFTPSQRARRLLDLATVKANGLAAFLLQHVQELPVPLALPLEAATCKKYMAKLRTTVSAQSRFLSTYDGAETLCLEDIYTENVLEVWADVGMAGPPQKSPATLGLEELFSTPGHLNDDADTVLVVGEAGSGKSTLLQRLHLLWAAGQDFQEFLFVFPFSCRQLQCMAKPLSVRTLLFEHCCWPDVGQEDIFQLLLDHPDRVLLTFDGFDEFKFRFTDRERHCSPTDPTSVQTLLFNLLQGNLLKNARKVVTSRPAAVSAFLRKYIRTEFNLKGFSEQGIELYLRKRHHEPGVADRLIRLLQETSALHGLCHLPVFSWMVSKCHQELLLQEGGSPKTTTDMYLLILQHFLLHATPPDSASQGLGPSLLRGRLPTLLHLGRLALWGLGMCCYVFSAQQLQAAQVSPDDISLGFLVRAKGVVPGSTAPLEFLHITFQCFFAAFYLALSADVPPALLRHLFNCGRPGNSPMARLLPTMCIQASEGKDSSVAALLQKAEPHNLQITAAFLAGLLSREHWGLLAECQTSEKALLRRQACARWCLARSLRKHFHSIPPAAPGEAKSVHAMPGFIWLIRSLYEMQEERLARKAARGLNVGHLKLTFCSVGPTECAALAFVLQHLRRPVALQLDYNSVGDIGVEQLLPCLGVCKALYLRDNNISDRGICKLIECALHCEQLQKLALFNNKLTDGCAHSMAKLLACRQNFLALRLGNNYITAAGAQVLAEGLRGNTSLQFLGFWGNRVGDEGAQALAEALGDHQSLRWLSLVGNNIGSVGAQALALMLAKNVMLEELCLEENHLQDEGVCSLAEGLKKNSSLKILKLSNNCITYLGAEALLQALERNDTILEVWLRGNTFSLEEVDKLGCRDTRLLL

- Activity [2]: inactive
- half-life [3]: 79.2 min
- CLhep predicted at 2 µM [4]: 16.7 mL/min/kg
- Cmax [5]: 9.7 nM
- half-life [6]: 40.2 min
- Activity [7]: inactive
- Fa [8]: 28%
- Drug metabolism [9]: Metabolite_Detected
- AUC(0-inf) [10]: 4.7 nM·h
- Activity [11]: inactive
- Activity [12]: inactive
Structure (SMILES): CCCC[C@](C)(CO)Nc1nc(N)nc2cc(F)cnc12 [SELGANTOLIMOD]
- Ratio CC50/EC50 [1]: 77

Source: ChEMBL document CHEMBL4725242, “Discovery of GS-9688 (Selgantolimod) as a Potent and Selective Oral Toll-Like Receptor 8 Agonist for the Treatment of Chronic Hepatitis B” (J Med Chem, 2020)
